According to ChEMBL document CHEMBL4229392, “An Efficient Buchwald-Hartwig/Reductive Cyclization for the Scaffold Diversification of Halogenated Phenazines: Potent Antibacterial Targeting, Biofilm Eradication, and Prodrug Exploration” (J Med Chem, 2018):
In brackets after ≈: the same amount, converted by molar mass. Activity calls are given as the source filed them. No cut-off for these calls is given here.

Experiments:
[1] = tested on: Staphylococcus aureus; assay: Antibacterial activity against methicillin-resistant Staphylococcus aureus BAA-1707 after 16 to 18 hrs by broth microdilution method; format: functional
How it was run: (§1)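 CLSI broth microdilution in Lysogeny Broth, eleven two-fold dilutions spanning 0.10–100 µM; ~10^5 cells per well from log-phase culture; DMSO vehicle (top 1% v/v). MIC = lowest concentration preventing growth after 16–18 h at 37 °C, supported by OD600; three independent experiments.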

[2] = tested on: Staphylococcus epidermidis; assay: Antibacterial activity against methicillin-resistant Staphylococcus epidermidis ATCC 35984 after 16 to 18 hrs by broth microdilution method; format: functional
[3] = tested on: Enterococcus faecium; assay: Antibacterial activity against vancomycin-resistant Enterococcus faecium ATCC 700221 after 16 to 18 hrs by broth microdilution method; format: functional; how it was run: as §1
[4] = Metal chelating activity assessed as compound-Fe2+ complex formation at 5 mM by UV-vis spectrometry
How it was run: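 HP solutions given ammonium iron(II) sulfate hexahydrate; UV-vis scans 300–700 nm in 2 nm steps, λmax 374 nm. Loss of absorbance at 374 nm taken as loss of free hydroxyphenazine and formation of phenazine–iron(II) complex.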

[5] = tested on: HeLa; assay: Cytotoxicity against human HeLa cells after 24 hrs by LDH release assy; format: cell-based
How it was run: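 HeLa cells in DMEM with 10% FBS at 37 °C, 5% CO2, dosed at 70-80% confluence with compound diluted in medium at 25, 50 and 100 µM for 24 h. Supernatant mixed with LDH reaction mixture, 30 min at room temperature, stopped, A490 read. Triton X-100 (2% v/v) as maximal-release control, medium only as no-death control, DMSO as vehicle. Three independent experiments.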

[6] = Half life in human serum by LC-MS analysis; format: ADME, cell-free
How it was run: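 Human serum pre-warmed to 37 °C, spiked with prodrug from 10 mM DMSO stock plus internal standard, vortexed, then held 1 to 60 min. At each time point, acetonitrile with 0.5% formic acid was added to precipitate proteins. Released active HP was quantified as its ratio to internal standard against standard curves.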

[7] = tested on: Staphylococcus epidermidis; assay: Induction of biofilm eradication of methicillin-resistant Staphylococcus epidermidis ATCC 35984 after 24 hrs by calgary biofilm device method; format: functional
How it was run: (§2)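 Calgary device: biofilms established 24 h at 37 °C from mid-log culture diluted 1,000-fold in TSBG (0.5% glucose), washed, exposed 24 h to 2-fold serial dilutions, then peg lid moved to fresh TSBG for 24 h recovery. MBEC = lowest concentration giving no turbidity; at least three independent experiments.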

[8] = tested on: Staphylococcus aureus; assay: Antibacterial activity against methicillin-resistant Staphylococcus aureus BAA-1707 after 16 hrs by agar diffusion method; format: functional
[9] = tested on: Staphylococcus epidermidis; assay: Bactericidal activity against methicillin-resistant Staphylococcus epidermidis ATCC 35984 planktonic cells after 24 hrs by calgary biofilm device method; format: organism-based
How it was run: (§3)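 Biofilms grown 24 h at 37 °C on Calgary device pegs from mid-log culture diluted 1,000-fold in TSB + 0.5% glucose; washed pegs challenged 24 h at 37 °C with 2-fold serial dilutions. Challenge medium subcultured into fresh TSBG overnight; MBC = concentration without visible turbidity; at least three independent experiments.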

[10] = tested on: Staphylococcus aureus; assay: Bactericidal activity against methicillin-resistant Staphylococcus aureus BAA-1707 planktonic cells after 24 hrs by calgary biofilm device method; format: organism-based; how it was run: as §3
[11] = tested on: Enterococcus faecium; assay: Induction of biofilm eradication of vancomycin-resistant Enterococcus faecium ATCC 700221 after 24 hrs by calgary biofilm device method; format: functional; how it was run: as §2
[12] = tested on: Staphylococcus aureus; assay: Induction of biofilm eradication of methicillin-resistant Staphylococcus aureus BAA-1707 after 24 hrs by calgary biofilm device method; format: functional; how it was run: as §2
[13] = tested on: Enterococcus faecium; assay: Bactericidal activity against vancomycin-resistant Enterococcus faecium ATCC 700221 planktonic cells after 24 hrs by calgary biofilm device method; format: organism-based; how it was run: as §3
[14] = Hemolytic activity in human RBC at 200 uM after 1 hr relative to control; format: ADME, cell-based, Erythrocyte; conditions: red blood cells (erythrocytes), read-out: Activity
How it was run: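 Human RBCs drawn fresh into EDTA were washed three times in Tris-buffered saline (0.01 M Tris, 0.155 M NaCl, pH 7.2). 2% hRBC suspension was added to compound from DMSO stock, final 200 µM, for 1 h at 37 °C, then centrifuged and supernatant OD405 read. Scaled between DMSO (0%) and Triton X (100%). Three independent experiments.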

[15] = tested on: Staphylococcus aureus; assay: Bactericidal activity against methicillin-resistant Staphylococcus aureus BAA-44 planktonic cells after 24 hrs by calgary biofilm device method; format: organism-based; how it was run: as §3
[16] = tested on: Staphylococcus aureus; assay: Bactericidal activity against methicillin-resistant Staphylococcus aureus 2 planktonic cells after 24 hrs by calgary biofilm device method; format: organism-based; how it was run: as §3
[17] = tested on: Staphylococcus aureus; assay: Induction of biofilm eradication of methicillin-resistant Staphylococcus aureus BAA-44 after 24 hrs by calgary biofilm device method; format: functional; how it was run: as §2
[18] = tested on: Staphylococcus aureus; assay: Induction of biofilm eradication of methicillin-resistant Staphylococcus aureus 2 after 24 hrs by calgary biofilm device method; format: functional; how it was run: as §2
[19] = tested on: Mycobacterium tuberculosis; assay: Antibacterial activity against Mycobacterium tuberculosis H37Ra ATCC 25177 after 7 days; format: functional; conditions: H37Ra ATCC 25177, 168 h
How it was run: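 M. tuberculosis H37Ra grown two weeks in Middlebrook 7H9, diluted to OD600 0.01; two-fold serial dilutions 0.024–50 µM (streptomycin positive control, 0.16–340 µM); final DMSO 0.5%. Incubated 7 days at 37 °C; MIC = lowest concentration with no growth, OD600 recorded; three independent experiments.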

[20] = tested on: Staphylococcus aureus; assay: Antibacterial activity against methicillin-resistant Staphylococcus aureus 2 after 16 to 18 hrs by broth microdilution method; format: functional; how it was run: as §1
[21] = Metal chelating activity assessed as compound-copper complex formation by UV-vis spectrometry

SMILES | MIC [1] [µM] | MIC [2] [µM] | MIC [3] [µM] | IC50 [5] [µM] | MBEC [7] [µM] | MBC [9] [µM] | MBC [10] [µM] | MBEC [11] [µM] | MBEC [12] [µM] | MBC [13] [µM] | hemolysis at 1 h, 200 µM [14] [%] | MBC [16] [µM] | MBEC [18] [µM] | MIC [19] [µM] | MIC [20] [µM] | also measured
Cc1ccc2nc3c(Br)cc(Br)c(O)c3nc2c1C | > 100 | > 100 | > 100 |  |  |  |  |  |  |  |  |  |  |  |  | Activity [4]: inactive
CC1=C(C)C(=O)C(COC(=O)OCOc2c(Br)cc(Br)c3nc4cc(Cl)ccc4nc23)=C(C)C1=O | 0.15 (≈ 0.0937 µg/mL) |  | 1.56 (≈ 0.974 µg/mL) | > 100 | 25 | 12.5 (≈ 7.81 µg/mL) | 6.25 (≈ 3.9 µg/mL) | 3.13 | 12.5 | 3.13 (≈ 1.96 µg/mL) | 2.7 |  |  |  |  | half-life [6]: 11.4 min; inhibition zone (IZ) [8]: 2.86 cm2
Oc1c(Br)cc(Br)c2nc3ccccc3nc12 |  |  | 6.25 (≈ 2.21 µg/mL) | > 100 | 100 | 50 (≈ 17.7 µg/mL) | 18.8 to 37.5 (≈ 6.66 to 13.3 µg/mL) | 9.38 | 150 | 23.5 (≈ 8.32 µg/mL) | ≤ 1 | 50 (≈ 17.7 µg/mL) | 100 | 25 (≈ 8.85 µg/mL) |  | MBC [15]: 37.5 µM (≈ 13.3 µg/mL); MBEC [17]: 150 µM
Cc1cc(C)c2nc3c(Br)cc(Br)c(O)c3nc2c1 | 0.075 to 0.08 (≈ 0.0287 to 0.0306 µg/mL) | 0.1 (≈ 0.0382 µg/mL) | 0.2 (≈ 0.0764 µg/mL) | > 100 |  |  |  |  |  |  | 2.2 |  |  | 50 (≈ 19.1 µg/mL) | 0.3 (≈ 0.115 µg/mL) | 
Oc1c(Br)cc(Br)c2nc3cc(Oc4ccccc4)ccc3nc12 | 0.075 (≈ 0.0335 µg/mL) | 0.1 (≈ 0.0446 µg/mL) | 0.2 (≈ 0.0892 µg/mL) | > 100 |  |  |  |  |  |  | ≤ 1 |  |  | 6.25 (≈ 2.79 µg/mL) | 0.39 (≈ 0.174 µg/mL) | MBC [15]: 25 µM (≈ 11.2 µg/mL)
CN[C@H](CC(C)C)C(=O)N[C@H]1C(=O)N[C@@H](CC(N)=O)C(=O)N[C@H]2C(=O)N[C@H]3C(=O)N[C@H](C(=O)N[C@H](C(=O)O)c4cc(O)cc(O)c4-c4cc3ccc4O)[C@H](O)c3ccc(c(Cl)c3)Oc3cc2cc(c3O[C@@H]2O[C@H](CO)[C@@H](O)[C@H](O)[C@H]2O[C@H]2C[C@](C)(N)[C@H](O)[C@H](C)O2)Oc2ccc(cc2Cl)[C@H]1O [VANCOMYCIN] |  |  | > 100 |  | >2000 | 3 (≈ 4.35 µg/mL) | 3.9 (≈ 5.65 µg/mL) | 150 | >2000 | > 200 | ≤ 1 | 3 (≈ 4.35 µg/mL) | >2000 |  |  | MBEC [17]: >2000 µM
CS(=O)(=O)N1CCN(C(=O)Oc2c(Br)cc(Br)c3nc4ccccc4nc23)C1=O |  | 1.56 (≈ 0.849 µg/mL) | 3.13 (≈ 1.7 µg/mL) | > 100 | 37.5 | 18.8 (≈ 10.2 µg/mL) | 37.5 (≈ 20.4 µg/mL) | 9.38 | 75 | 9.38 (≈ 5.1 µg/mL) | ≤ 1 |  |  |  |  | half-life [6]: < 1 min
CCN(CC)c1ccc2nc3c(O)c(Br)cc(Br)c3nc2c1Br | 0.15 (≈ 0.0756 µg/mL) | 0.1 (≈ 0.0504 µg/mL) | 0.3 (≈ 0.151 µg/mL) | > 100 | 6.25 | 9.38 (≈ 4.73 µg/mL) | 9.38 (≈ 4.73 µg/mL) |  | 4.69 |  | ≤ 1 |  |  |  | 0.3 (≈ 0.151 µg/mL) | 
CO[C@H]1/C=C/O[C@@]2(C)Oc3c(C)c(O)c4c(O)c(c(/C=N/N5CCN(C)CC5)c(O)c4c3C2=O)NC(=O)/C(C)=C\C=C\[C@H](C)[C@H](O)[C@@H](C)[C@@H](O)[C@@H](C)[C@H](OC(C)=O)[C@@H]1C [RIFAMPIN] |  | 0.1 (≈ 0.0823 µg/mL) |  |  | 15.6 | 3 (≈ 2.47 µg/mL) |  |  |  |  |  | 2 (≈ 1.65 µg/mL) | 46.9 |  | 0.1 (≈ 0.0823 µg/mL) | 
CC(=O)NC[C@H]1CN(c2ccc(N3CCOCC3)c(F)c2)C(=O)O1 [LINEZOLID] | 12.5 (≈ 4.22 µg/mL) |  |  |  |  |  | 31.3 (≈ 10.6 µg/mL) |  | >2000 |  | ≤ 1 |  | >2000 |  | 3.13 (≈ 1.06 µg/mL) | 
CCc1ccc2nc3c(O)c(Br)cc(Br)c3nc2c1 | 0.1 (≈ 0.0382 µg/mL) | 0.1 (≈ 0.0382 µg/mL) | 2.35 (≈ 0.898 µg/mL) | > 50 | 75 | 50 (≈ 19.1 µg/mL) | 75 (≈ 28.7 µg/mL) |  | 150 | 50 (≈ 19.1 µg/mL) | 3 | 75 (≈ 28.7 µg/mL) | 150 | 6.25 (≈ 2.39 µg/mL) | 0.59 (≈ 0.225 µg/mL) | MBC [15]: 75 µM (≈ 28.7 µg/mL); MBEC [17]: 75 µM
CCc1cccc2nc3c(Br)cc(Br)c(O)c3nc12 | > 100 | > 100 | > 100 |  |  |  |  |  |  |  |  |  |  |  |  | Activity [4]: inactive; Activity [21]: inactive
CC(C)(C)c1ccc2nc3c(O)c(Br)cc(Br)c3nc2c1 | 0.1 (≈ 0.041 µg/mL) | 0.1 (≈ 0.041 µg/mL) | 0.1 (≈ 0.041 µg/mL) | > 100 | 3.13 | 6.25 (≈ 2.56 µg/mL) |  |  |  | 1.56 (≈ 0.64 µg/mL) | ≤ 1 | 3.13 (≈ 1.28 µg/mL) | 3.13 |  | 0.1 (≈ 0.041 µg/mL) | 
